Measured values pooled from the literature.
Compare with care: the assays were run in different laboratories.
F2: Prothrombin (F2, Homo sapiens, UniProt P00734)
gag-pol protease: Gag-Pol polyprotein, protease (gag-pol, Human immunodeficiency virus type 1 group M subtype B, UniProt P04585)
KCNH2: Voltage-gated inwardly rectifying potassium channel KCNH2 (KCNH2, Homo sapiens, UniProt Q12809)
CES1: Liver carboxylesterase 1 (CES1, Homo sapiens, UniProt P23141)
tlpQ: tlpQ (Pseudomonas aeruginosa, UniProt Q9I0I4)

CCOC(=O)c1ccc(OC(=O)CCCCCN=C(N)N)cc1
IC50 (F2; enzyme activity, inhibitor): 0.588 µM

COc1cc2c(cc1OC)CN(CCc1ccc(NC(=O)c3cccc4c(=O)c5cccc(OC)c5[nH]c34)cc1)CC2
Ki (5-hydroxytryptamine receptor 1B (HTR1B, Homo sapiens, UniProt P28222); cell-free assay): > 10 µM

CS(=O)(=O)N[C@@H](CCC(N)=O)C(=O)N[C@@H](Cc1ccccc1)C(=O)N[C@@H](CCCNC(=N)N)C(=O)c1nccs1
Ki (F2; cell-free assay): > 10 µM

COc1ccc(S(=O)(=O)N(CC(C)C)C[C@@H](O)[C@H](Cc2ccccc2)NC(=O)O[C@@H]2CCC[C@@]23CCO[C@@H](c2cc(OC)cc(OC)c2)C3)cc1
Ki (gag-pol protease; enzyme activity, inhibitor): 0.0355 µM

CC(=O)c1c(C)c2cnc(Nc3ccc(C4CCN(CCS(C)(=O)=O)CC4)cn3)nc2n(C2CCCC2)c1=O
IC50 (KCNH2; ion current, inhibitor): > 30 µM

C=CCc1ccc(O)c(-c2cc(CC=C)ccc2O)c1
Ki (CES1; enzyme activity, inhibitor): 0.094 µM

COCCC(=O)N[C@@H](CCC(N)=O)C(=O)N[C@@H](Cc1ccccc1)C(=O)N[C@@H](CCCNC(=N)N)C(=O)c1nc2ccccc2s1
Ki (F2; cell-free assay): > 10 µM

COc1ccc(S(=O)(=O)N(CC(C)C)C[C@@H](O)[C@H](Cc2ccccc2)NC(=O)O[C@@H]2CCC[C@@]23CCO[C@@H](c2ccccc2)C3)cc1
Ki (gag-pol protease; enzyme activity, inhibitor): 0.051 µM

NC[C@H](O)c1ccc(O)c(O)c1
Kd (tlpQ; binding, ITC): > 1000 µM

COc1ccc(S(=O)(=O)N(CC(C)C)C[C@@H](O)[C@H](Cc2ccccc2)NC(=O)O[C@@H]2CCC[C@@]23CCO[C@@H](c2ccccc2OC)C3)cc1
Ki (gag-pol protease; enzyme activity, inhibitor): 0.0167 µM

CC(C)=CCC[C@](C)(O)[C@H]1CC[C@]2(C)[C@@H]1[C@H](O)C[C@@H]1[C@@]3(C)CC[C@H](O)C(C)(C)[C@@H]3[C@@H](O[C@@H]3O[C@H](CO)[C@@H](O)[C@H](O)[C@H]3O)C[C@]12C
Kd (Aldo-keto reductase family 1 member B10 (AKR1B10, Homo sapiens, UniProt O60218); binding, BLI): 3.19 µM

O=c1c2cc(Cl)c(CO)cc2[nH]c(=S)n1Cc1cccnc1
IC50 (KCNH2; ion current, inhibitor, patch clamp; pH 7.4): > 10 µM

COc1c2c(cc3c1-c1c(cc4c(c1OC)OCO4)C[C@H](C)[C@H](C)C3)OCO2
Ki (CES1; enzyme activity, inhibitor): 0.0898 µM

NCCc1c[nH]c2ccc(O)cc12
Kd (tlpQ; binding, ITC): > 1000 µM

COc1ccc(S(=O)(=O)N(CC(C)C)C[C@@H](O)[C@H](Cc2ccccc2)NC(=O)O[C@@H]2CCC[C@@]23CCO[C@@H](c2cccc(OC)c2)C3)cc1
Ki (gag-pol protease; enzyme activity, inhibitor): 1.14 µM
